For orientation: MIC means the lowest concentration found to suppress growth. A word on the IC50: it is the midpoint of a concentration-inhibition curve.

The text below walks through data of ChEMBL document CHEMBL4680121, “Development of (4-methoxyphenyl)-1H-tetrazol-5-amine regioisomers as a new class of selective antitubercular agents” (Eur J Med Chem, 2020).

Molecules are shown by their SMILES.

In series [1] the test system is Mycobacterium tuberculosis. As to the kind of experiment: Antitubercular activity against Mycobacterium tuberculosis H37Rv ATCC 25618 assessed as fractional inhibitory concentration index incubated for 14 days in presence of 1/2 x MIC ethambutol by MABA method. The series is classed as functional. To be noted: time 14 day. In a few lines:
(§1)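 Interaction analysis in Middlebrook 7H9 with 10% OADC. Combination MICs came from mixing the derivative (1 to 1/32 MIC) with the reference drug at 1/2 MIC, and the reverse, after 14 days at 37 °C with McFarland 1 inoculum. FICI was calculated from the combination MIC values and the MICs alone.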
For orientation: Alamar Blue is a resazurin reagent that responds to reducing activity.

Series [2] deals with Mycobacterium tuberculosis. As to the kind of experiment: Antitubercular activity against Mycobacterium tuberculosis Spec.192 assessed as reduction in bacterial growth incubated for 14 days in presence of 1/2 x MIC streptomycin by MABA method. To be noted: Mycobacterium tuberculosis, 192, 336 h; time 14 day. The series is classed as functional. The method, boiled down: (§2)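 Checkerboard-type combination in Middlebrook 7H9 with 10% OADC. The test derivative at 1 to 1/32 of its MIC alone was mixed with the reference drug fixed at 1/2 its MIC. 4 ml samples were inoculated with McFarland 1 suspension and incubated 14 days at 37 °C. MIC is the lowest derivative concentration in combination that inhibited growth in liquid medium.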

In series [3] the test system is Mycobacterium tuberculosis. As to the kind of experiment: Antitubercular activity against Mycobacterium tuberculosis Spec.192 assessed as fractional inhibitory concentration index in presence of 1/2 x MIC rifampicin incubated for 14 days by MABA method. In kind it is functional. To be noted: time 14 day. In a few lines: as §1
For series [4], the system named is Mycobacterium tuberculosis. As to the kind of experiment: Antitubercular activity against Mycobacterium tuberculosis H37Rv ATCC 25618 assessed as ethambutol MIC incubated for 14 days in presence of ethambutol by MABA method. In kind it is functional. To be noted: H37Rv ATCC 25618, 336 h, time 14 day. In a few lines: (§3)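 In Middlebrook 7H9 with 10% OADC, the reference drug (INH, RMP, SM or EMB) at 1 to 1/32 of its MIC alone was mixed with the test derivative fixed at 1/2 its MIC. 4 ml samples were inoculated with McFarland 1 suspension and incubated 14 days at 37 °C. MIC is the lowest drug concentration in combination that inhibited growth.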

For series [5], the system named is V79. As to the kind of experiment: Cytotoxicity against Chinese Hamster V79 cells assessed as reduction in cell viability at 100 uM measured after 72 hrs by MTT assay. The note with it: v79, 72 h. In kind it is cell-based, Cricetulus griseus. The method, boiled down:
(§4)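 MTT viability assay on cells grown in DMEM with 10% heat-inactivated FBS, penicillin/streptomycin and 20 mM HEPES at 37 °C/5% CO2. Cells were seeded at 1×10^4 per well and allowed to adhere for 24 h, then the medium was refreshed. Compounds were added at 20–140 μM for 72 h at 37 °C, followed by MTT (0.5 mg/mL in serum-free medium) for 4 h. Untreated cells served as control. IC50 is the concentration giving 50% growth inhibition versus control.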

The next series has as its system Pseudomonas aeruginosa. As to the kind of experiment: Antibacterial activity against Pseudomonas aeruginosa NCTC 6749 assessed as bacterial growth inhibition measured after 18 hrs by two-fold serial microdilution method. In kind it is functional. In a few lines: (§5)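 Two-fold serial broth microdilution in MH II medium following modified CLSI procedures. Compounds were dissolved in DMSO and diluted in medium to at most 1% solvent, tested from 0.03125 to 512 μg/ml. Final inoculum 10^6 CFU/ml. MIC was taken as the lowest concentration with no visible growth after 18 h at 35 °C.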

In series [6] the test system is Mycolicibacterium fortuitum. As to the kind of experiment: Antibacterial activity against Mycobacterium fortuitum assessed as inhibition of microbial growth incubated for 1 week by MABA method. In kind it is functional. The note with it: 168 h, time 1 weeks. In a few lines:
(§6)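 Microplate Alamar Blue assay using two-fold serial microdilution in Middlebrook 7H9 broth with 10% OADC, compounds 0.125–512 µg/ml from DMSO stocks. Inoculum came from fresh LJ culture, was adjusted to McFarland 1 and diluted 1:20. Plates were incubated 1 week at 37 °C, Alamar blue was added and plates were re-incubated 24 h. MIC was the lowest concentration preventing the blue-to-pink change. Each plate carried growth and sterile controls.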

Series [7] relates to HaCaT. As to the kind of experiment: Cytotoxicity against human HaCaT cells assessed as LDH release at 100 uM incubated for 72 hrs by LDH assay. In kind it is cell-based. The method, boiled down: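 LDH release measured with a kit after 72 h exposure to 100 μM compound. Cells were seeded at 1×10^4 per well in DMEM or EMEM with 2% FBS. Absorbance was read at 490 nm. Release (%) = (A sample − A low control)/(A high control − A low control) × 100, with the Triton X-100 (1%) control taken as 100% release. Values are mean ± SD of three independent experiments run in triplicate.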
On the technique in general: LDH in the medium is a marker of cell lysis.

In another series the test system is Escherichia coli. As to the kind of experiment: Antibacterial activity against Escherichia coli ATCC 25922 assessed as bacterial growth inhibition measured after 18 hrs by two-fold serial microdilution method. In kind it is functional. The method, boiled down: as §5
Series [8] relates to Mycobacterium tuberculosis. As to the kind of experiment: Antitubercular activity against Mycobacterium tuberculosis H37Rv ATCC 25618 assessed as fractional inhibitory concentration index incubated for 14 days in presence of 1/2 x MIC isoniazid by MABA method. In kind it is functional. The note with it: time 14 day. The method, boiled down: as §1
Series [9] has as its system Mycobacterium tuberculosis. As to the kind of experiment: Antitubercular activity against Mycobacterium tuberculosis Spec.192 assessed as rifampicin MIC incubated for 14 days in presence of rifampicin by MABA method. In kind it is functional. To be noted: Mycobacterium tuberculosis, 192, 336 h; time 14 day. The method, boiled down: as §3
The test system of series [10] is HaCaT. As to the kind of experiment: Cytotoxicity against human HaCaT cells assessed as reduction in cell viability measured after 72 hrs by MTT assay. The series is classed as cell-based. In a few lines: as §4
In general terms: Tetrazolium dyes change colour on reduction, which living cells bring about.

In series [11] the test system is Mycobacterium tuberculosis. As to the kind of experiment: Antitubercular activity against Mycobacterium tuberculosis Spec.192 assessed as reduction in bacterial growth incubated for 14 days in presence of 1/2 x MIC rifampicin by MABA method. In kind it is functional. To be noted: Mycobacterium tuberculosis, 192, 336 h; time 14 day. In a few lines:
as §2

Series [12] relates to Mycobacterium tuberculosis. As to the kind of experiment: Antitubercular activity against Mycobacterium tuberculosis H37Rv ATCC 25618 assessed as reduction in bacterial growth incubated for 14 days in presence of 1/2 x MIC streptomycin by MABA method. In kind it is functional. The note with it: H37Rv ATCC 25618, 336 h, time 14 day. In a few lines: as §2
Series [13] concerns Mycobacterium tuberculosis. As to the kind of experiment: Potentiation of streptomycin-induced antimycobacterial activity against Mycobacterium tuberculosis H37Rv ATCC 25618 assessed as fold decrease in streptomycin MIC at 1/2X MIC incubated for 14 days in presence of streptomycin by MABA method. In kind it is functional. The note with it: time 14 day. In a few lines: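 Combination assay in Middlebrook 7H9 broth with 10% OADC. The reference drug (INH, RMP, SM or EMB) was varied from 1 to 1/32 of its MIC, and the test derivative was fixed at 1/2 its own MIC. Single-agent MICs were determined first by MABA. Inoculum was 1 McFarland, with 14 days of incubation at 37 °C. The endpoint was the lowest reference-drug concentration that inhibited growth.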

For series [14], the system named is Mycobacterium tuberculosis. As to the kind of experiment: Antitubercular activity against Mycobacterium tuberculosis H37Rv ATCC 25618 assessed as fractional inhibitory concentration index incubated for 14 days in presence of 1/2 x MIC rifampicin by MABA method. The series is classed as functional. To be noted: time 14 day. In a few lines:
as §1

Series [15] concerns HaCaT. As to the kind of experiment: Cytotoxicity against human HaCaT cells assessed as reduction in cell viability at 100 uM measured after 72 hrs by MTT assay. The series is classed as cell-based. In a few lines: as §4
Series [16] deals with V79. As to the kind of experiment: Cytotoxicity against Chinese Hamster V79 cells assessed as reduction in cell viability measured after 72 hrs by MTT assay. The note with it: Cricetulus griseus, V79, 72 h. In kind it is cell-based. In a few lines:
as §4

Series [17] relates to Mycobacterium scrofulaceum. As to the kind of experiment: Antibacterial activity against Mycobacterium scrofulaceum assessed as inhibition of microbial growth incubated for 1 week by MABA method. The series is classed as functional. The note with it: 168 h, time 1 weeks. The method, boiled down:
as §6

The subject of another series is Proteus vulgaris. As to the kind of experiment: Antibacterial activity against Proteus vulgaris NCTC 4635 assessed as bacterial growth inhibition measured after 18 hrs by two-fold serial microdilution method. The series is classed as functional. The method, boiled down:
as §5

The subject of a further series is Staphylococcus aureus. As to the kind of experiment: Antibacterial activity against Staphylococcus aureus ATCC 6538 assessed as bacterial growth inhibition measured after 18 hrs by two-fold serial microdilution method. In kind it is functional. In a few lines:
as §5

Another series relates to Klebsiella pneumoniae. As to the kind of experiment: Antibacterial activity against Klebsiella pneumoniae ATCC 10031 assessed as bacterial growth inhibition measured after 18 hrs by two-fold serial microdilution method. The series is classed as functional. In a few lines: as §5

Consider `COc1ccc(-n2nnnc2Nc2cccc(Br)c2)cc1`, for which the “fractional inhibitory concentration index (FICI)” value in [1] stood at 0.75; in series [3], 0.5; in [8] it was 4.125; in series [14], 0.5. The MIC in series [2] was 0.5 µg/mL; in series [4], 1 µg/mL; with Pseudomonas aeruginosa, > 256 µg/mL; in series [6], 256 µg/mL; in the series on Escherichia coli it was > 256 µg/mL; in [9] it was 0.25 µg/mL. In addition, the MIC in [11] was 0.5 µg/mL; in series [12] it was 0.5 µg/mL; in series [17], 512 µg/mL; in the series on Proteus vulgaris, > 256 µg/mL; in the series with Staphylococcus aureus, > 256 µg/mL; in the series on Klebsiella pneumoniae, > 256 µg/mL. Further, the Activity entry in the series with V79 [5] was “Non-Toxic”; with HaCaT [7], 4.88%; with HaCaT [15], “Non-Toxic”. The IC50 with HaCaT [10] is 138 µM; with V79 [16] it was 241 µM. The “fold change (FC)” value in [13] worked out at 2.
Take `COc1ccc(-n2nnnc2Nc2ccc(Br)cc2)cc1`: the “fractional inhibitory concentration index (FICI)” value in series [1] worked out at 0.625; in [3] it was 0.5; in series [8], 4.125; in series [14], 0.5. In addition, the minimum inhibitory concentration (MIC) was 0.25 µg/mL in series [2]; 1 µg/mL in [4]; > 256 µg/mL in the series on Pseudomonas aeruginosa; > 512 µg/mL in series [6]; > 256 µg/mL in the series on Escherichia coli; 0.25 µg/mL in [9]. Moreover, the minimal inhibitory concentration (MIC) was 0.5 µg/mL in [11]; 0.25 µg/mL in series [12]; 512 µg/mL in series [17]; > 256 µg/mL with Proteus vulgaris; > 256 µg/mL in the series with Staphylococcus aureus; > 256 µg/mL with Klebsiella pneumoniae. For the same molecule, the Activity entry was “Non-Toxic” with V79 [5], 7.25% in the series on HaCaT [7] and “Non-Toxic” in the series on HaCaT [15]. Also, the results for the concentration for half-maximal inhibition (IC50) with HaCaT [10] and in the series on V79 [16] were 131 µM and 212 µM, respectively. Moreover, the “fold change (FC)” value in [13] is on record as 4.
